Experimental data from ChEMBL document CHEMBL4813976, “Rational drug design of benzothiazole-based derivatives as potent signal transducer and activator of transcription 3 (STAT3) signaling pathway inhibitors” (Eur J Med Chem, 2021).
Activity calls are given as the source filed them. The rule behind the calls is not given here.

Assays:
[1] = target: T1, Signal transducer and activator of transcription 3 (Homo sapiens, UniProt P40763); assay: Inhibition of IL-6 induced STAT3 transcriptional activity in human HepG2 cells incubated for 1 hr followed by stimulation with IL-6 for 5.5 hrs by luciferase reporter gene assay; type: cell-based
Outline: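 STAT3-dependent luciferase reporter assay in HepG2 cells with IL-6 stimulation; IC50 given as mean ± SD of at least three independent experiments.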

HEL [2] = assay: Antiproliferative activity against human HEL cells harboring JAK2 V617F mutant assessed as inhibition of cell growth incubated for 72 hrs by MTT assay; type: functional, cell-based
Outline: (§1)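 MTT proliferation assay; MDA-MB-468 grown in DMEM/F-12 and HEL in high-glucose DMEM, each with 10% FBS and penicillin/streptomycin, at 37 °C under 5% CO₂. IC50 given as mean ± SD of at least three independent experiments.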

MDA-MB-468 [3] = assay: Antiproliferative activity against human MDA-MB-468 cells overexpressing STAT3 assessed as inhibition of cell growth incubated for 72 hrs by MTT assay; type: functional, cell-based; conditions: MDA-MB-468, 72 h; outline: as §1
MDA-MB-453 = assay: Antiproliferative activity against human MDA-MB-453 cells expressing low levels of STAT3 assessed as inhibition of cell growth incubated for 72 hrs by MTT assay; type: functional, cell-based; conditions: MDA-MB-453, 72 h
Outline: (§2)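 MTT proliferation assay on MCF-7 and MDA-MB-453 cells; IC50 given as mean ± SD of at least two independent experiments.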

MCF7 = assay: Antiproliferative activity against human MCF7 cells expressing low levels of STAT3 assessed as inhibition of cell growth incubated for 72 hrs by MTT assay; type: functional, cell-based; conditions: MCF7, 72 h; outline: as §2
[4] = target: T1, Signal transducer and activator of transcription 3; assay: Inhibition of STAT3 phosphorylation at Tyr705 residue in human HEL cells expressing JAK2 V617F mutant measured after 24 hrs by Western blot analysis; type: cell-based; conditions: dose 1.25-5 µM
Outline: (§3)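 Cells were treated for 24 h, then lysed in hot 2% SDS with boiling, and protein was quantified by BCA. Lysates were run on SDS-PAGE, transferred to nitrocellulose and blocked with 3% milk in TBST. Membranes were probed overnight at 4 °C with 1:1000 antibodies to pSTAT3 Tyr705, pSTAT3 Ser727, STAT3, c-Myc, MCL-1, β-actin and GAPDH. Detection used HRP secondaries and ECL.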

[5] = target: T1, Signal transducer and activator of transcription 3; assay: Inhibition of STAT3 phosphorylation at Ser727 residue in human HEL cells expressing JAK2 V617F mutant measured after 24 hrs by Western blot analysis; type: cell-based; conditions: dose 1.25-5 µM; outline: as §3
[6] = target: T1, Signal transducer and activator of transcription 3; assay: Inhibition of STAT3 phosphorylation at Tyr705 residue in human MDA-MB-468 cells measured after 24 hrs by Western blot analysis; type: cell-based; conditions: dose 1.25-5 µM; outline: as §3
[7] = target: T1, Signal transducer and activator of transcription 3; assay: Inhibition of STAT3 phosphorylation at Ser727 residue in human MDA-MB-468 cells measured after 24 hrs by Western blot analysis; type: cell-based; conditions: dose 1.25-5 µM; outline: as §3
[8] = target: T1, Signal transducer and activator of transcription 3; assay: Inhibition of STAT3 in human HEL cells expressing JAK2 V617F mutant cells assessed as downregulation of c-Myc protein expression at 1.25 to 5 uM incubated for 24 hrs by western blot analysis; type: cell-based; conditions: dose 1.25-5 µM; outline: as §3
[9] = target: T1, Signal transducer and activator of transcription 3; assay: Inhibition of STAT3 in human HEL cells expressing JAK2 V617F mutant cells assessed as downregulation of MCL-1 protein expression at 1.25 to 5 uM incubated for 24 hrs by western blot analysis; type: cell-based; conditions: dose 1.25-5 µM; outline: as §3
[10] = target: T1, Signal transducer and activator of transcription 3; assay: Inhibition of STAT3 in human MDA-MB-468 cells assessed as downregulation of c-Myc protein expression at 1.25 to 5 uM incubated for 24 hrs by western blot analysis; type: cell-based; conditions: dose 1.25-5 µM; outline: as §3
[11] = target: T1, Signal transducer and activator of transcription 3; assay: Inhibition of STAT3 in human MDA-MB-468 cells assessed as downregulation of MCL-1 protein expression at 1.25 to 5 uM incubated for 24 hrs by western blot analysis; type: cell-based; conditions: dose 1.25-5 µM; outline: as §3
[12] = target: Vascular endothelial growth factor receptor 1 (Homo sapiens) (UniProt P17948); assay: Inhibition of VEGFR1 (unknown origin) at 1 uM by ELISA
[13] = target: Platelet-derived growth factor receptor beta (Homo sapiens) (UniProt P09619); assay: Inhibition of PDGFRbeta (unknown origin) at 1 uM by ELISA
[14] = target: Receptor tyrosine-protein kinase erbB-2 (Homo sapiens) (UniProt P04626); assay: Inhibition of ERBB2 (unknown origin) at 1 uM by ELISA
[15] = target: Receptor tyrosine-protein kinase erbB-4 (Homo sapiens) (UniProt Q15303); assay: Inhibition of ERBB4 (unknown origin) at 1 uM by ELISA
[16] = target: Insulin-like growth factor 1 receptor (Homo sapiens) (UniProt P08069); assay: Inhibition of IGF1R (unknown origin) at 1 uM by ELISA
MDA-MB-468 [17] = assay: Induction of apoptosis in human MDA-MB-468 cells at 1.25 to 5 uM measured after 48 hrs by AnnexinV-FITC/PI staining based flow cytometry analysis; type: functional, cell-based; conditions: dose 1.25-5 µM
Outline: (§4)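 Cells were seeded overnight, then exposed to DMSO or compound for 48 h. They were washed twice in PBS and resuspended in binding buffer with Annexin V-FITC and propidium iodide. After 15 min at room temperature in the dark, cells were analysed by flow cytometry; data are representative of three independent experiments.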

HEL [18] = assay: Induction of apoptosis in human HEL cells expressing JAK2 V617F mutant cells at 1.25 to 5 uM measured after 48 hrs by AnnexinV-FITC/PI staining based flow cytometry analysis; type: functional, cell-based; conditions: dose 1.25-5 µM; outline: as §4
MDA-MB-468 [19] = assay: Induction of cell cycle arrest in human MDA-MB-468 cells assessed as increase in accumulation at G2/M phase after 48 hrs by PI/RNase staining based flow cytometry; type: functional; conditions: dose 1.25-5 µM
Outline: (§5)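 Cells were seeded overnight, then exposed to DMSO or increasing compound concentrations for 48 h. They were fixed in ice-cold 80% ethanol overnight, stained with PI containing RNase for 30 min at 37 °C, and analysed by flow cytometry.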

HEL [20] = assay: Induction of cell cycle arrest in human HEL cells expressing JAK2 V617F mutant cells assessed as increase in accumulation at G2/M phase after 48 hrs by PI/RNase staining based flow cytometry; type: functional; conditions: dose 1.25-5 µM; outline: as §5
MDA-MB-468 [21] = assay: Induction of cell cycle arrest in human MDA-MB-468 cells assessed as decrease in accumulation at G1 phase after 48 hrs by PI/RNase staining based flow cytometry; type: functional; conditions: dose 1.25-5 µM; outline: as §5
HEL [22] = assay: Induction of cell cycle arrest in human HEL cells expressing JAK2 V617F mutant cells assessed as decrease in accumulation at G1 phase after 48 hrs by PI/RNase staining based flow cytometry; type: functional; conditions: dose 1.25-5 µM; outline: as §5
[23] = target: T1, Signal transducer and activator of transcription 3; assay: Binding affinity to His-tagged STAT3-SH2 domain (127 to 722 residues) (unknown origin) by surface plasmon resonance analysis
Outline: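 SPR on a Biacore T200 with STAT3 SH2 domain. Analytes were run as concentration series, and KD was taken as the equilibrium constant.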

[24] = target: T1, Signal transducer and activator of transcription 3; assay: Displacement of 5'-FAM-GpYLPQTV-NH2 from His-tagged STAT3-SH2 domain (127 to 722 residues) (unknown origin) assessed as binding rate at 100 uM […] by fluorescence polarization assay; conditions: time 90.0 min
[25] = target: T1, Signal transducer and activator of transcription 3; assay: Displacement of 5'-FAM-GpYLPQTV-NH2 from His-tagged STAT3-SH2 domain (127 to 722 residues) (unknown origin) assessed as binding rate at 50 uM […] by fluorescence polarization assay; conditions: time 90.0 min
[26] = target: T1, Signal transducer and activator of transcription 3; assay: Displacement of 5'-FAM-GpYLPQTV-NH2 from His-tagged STAT3-SH2 domain (127 to 722 residues) (unknown origin) assessed as binding rate at 20 uM […] by fluorescence polarization assay; conditions: time 90.0 min
HEL [27] = assay: Effect on STAT3 expression in human HEL cells expressing JAK2 V617F mutant at 1.25 to 5 uM measured after 24 hrs by Western blot analysis; type: functional, cell-based; conditions: dose 1.25-5 µM; outline: as §3
MDA-MB-468 [28] = assay: Effect on STAT3 expression in human MDA-MB-468 cells at 1.25 to 5 uM measured after 24 hrs by Western blot analysis; type: functional, cell-based; conditions: dose 1.25-5 µM; outline: as §3

T1 sequence (P40763 whole entry): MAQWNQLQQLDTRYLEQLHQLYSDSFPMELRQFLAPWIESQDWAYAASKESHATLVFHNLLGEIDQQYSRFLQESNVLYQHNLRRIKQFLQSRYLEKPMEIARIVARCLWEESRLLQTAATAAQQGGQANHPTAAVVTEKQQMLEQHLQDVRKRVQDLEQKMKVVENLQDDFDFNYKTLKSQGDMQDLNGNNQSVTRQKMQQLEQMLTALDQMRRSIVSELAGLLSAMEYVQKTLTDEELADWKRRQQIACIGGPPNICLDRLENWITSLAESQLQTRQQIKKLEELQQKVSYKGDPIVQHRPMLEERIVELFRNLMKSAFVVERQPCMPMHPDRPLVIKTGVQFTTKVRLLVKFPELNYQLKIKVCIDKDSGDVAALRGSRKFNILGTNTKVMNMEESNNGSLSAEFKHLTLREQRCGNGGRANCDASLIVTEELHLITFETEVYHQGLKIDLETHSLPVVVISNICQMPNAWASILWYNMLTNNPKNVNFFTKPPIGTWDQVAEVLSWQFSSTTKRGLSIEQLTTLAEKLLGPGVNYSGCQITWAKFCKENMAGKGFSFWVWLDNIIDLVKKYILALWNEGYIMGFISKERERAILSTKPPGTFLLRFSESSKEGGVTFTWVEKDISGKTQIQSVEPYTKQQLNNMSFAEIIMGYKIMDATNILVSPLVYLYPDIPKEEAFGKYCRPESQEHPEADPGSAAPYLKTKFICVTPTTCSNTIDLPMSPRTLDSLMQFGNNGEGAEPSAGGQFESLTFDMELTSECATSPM
Sequence of Receptor tyrosine-protein kinase erbB-4 (Homo sapiens) (Q15303 whole entry): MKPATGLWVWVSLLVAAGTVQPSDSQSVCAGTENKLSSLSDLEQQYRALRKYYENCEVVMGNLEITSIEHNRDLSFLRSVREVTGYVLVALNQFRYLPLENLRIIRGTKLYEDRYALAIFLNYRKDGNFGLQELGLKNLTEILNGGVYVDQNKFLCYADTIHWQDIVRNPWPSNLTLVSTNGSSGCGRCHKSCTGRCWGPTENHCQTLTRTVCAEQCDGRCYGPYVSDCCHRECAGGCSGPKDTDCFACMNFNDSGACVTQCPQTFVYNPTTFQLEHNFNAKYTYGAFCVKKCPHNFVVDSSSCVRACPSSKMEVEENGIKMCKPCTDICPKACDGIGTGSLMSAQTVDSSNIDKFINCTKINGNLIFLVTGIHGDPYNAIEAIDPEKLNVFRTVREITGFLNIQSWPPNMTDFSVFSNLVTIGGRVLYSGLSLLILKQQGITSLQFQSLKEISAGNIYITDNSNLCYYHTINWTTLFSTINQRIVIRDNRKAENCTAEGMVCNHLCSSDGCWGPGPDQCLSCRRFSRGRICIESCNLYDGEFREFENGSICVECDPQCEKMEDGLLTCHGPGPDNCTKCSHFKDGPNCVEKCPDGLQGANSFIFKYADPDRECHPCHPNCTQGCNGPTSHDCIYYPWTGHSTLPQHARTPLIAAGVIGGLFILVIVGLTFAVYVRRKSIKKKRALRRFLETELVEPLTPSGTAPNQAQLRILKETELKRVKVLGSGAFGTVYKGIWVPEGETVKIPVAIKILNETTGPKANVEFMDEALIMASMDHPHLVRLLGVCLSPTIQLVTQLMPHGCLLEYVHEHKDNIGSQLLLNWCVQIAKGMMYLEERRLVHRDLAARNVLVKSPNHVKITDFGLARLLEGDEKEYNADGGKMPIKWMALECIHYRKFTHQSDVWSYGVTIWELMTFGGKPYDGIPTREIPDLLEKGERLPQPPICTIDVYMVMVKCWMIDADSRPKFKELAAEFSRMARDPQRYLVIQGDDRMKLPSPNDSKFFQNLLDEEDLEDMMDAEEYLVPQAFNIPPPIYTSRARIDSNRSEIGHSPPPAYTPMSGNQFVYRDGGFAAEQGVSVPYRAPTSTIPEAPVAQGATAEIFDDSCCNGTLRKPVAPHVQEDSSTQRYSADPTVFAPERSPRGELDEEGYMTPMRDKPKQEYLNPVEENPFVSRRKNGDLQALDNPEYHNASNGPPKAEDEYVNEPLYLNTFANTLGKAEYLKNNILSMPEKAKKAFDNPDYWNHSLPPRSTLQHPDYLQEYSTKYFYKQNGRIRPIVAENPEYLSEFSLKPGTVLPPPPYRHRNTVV
Sequence of Platelet-derived growth factor receptor beta (Homo sapiens) (P09619 whole entry): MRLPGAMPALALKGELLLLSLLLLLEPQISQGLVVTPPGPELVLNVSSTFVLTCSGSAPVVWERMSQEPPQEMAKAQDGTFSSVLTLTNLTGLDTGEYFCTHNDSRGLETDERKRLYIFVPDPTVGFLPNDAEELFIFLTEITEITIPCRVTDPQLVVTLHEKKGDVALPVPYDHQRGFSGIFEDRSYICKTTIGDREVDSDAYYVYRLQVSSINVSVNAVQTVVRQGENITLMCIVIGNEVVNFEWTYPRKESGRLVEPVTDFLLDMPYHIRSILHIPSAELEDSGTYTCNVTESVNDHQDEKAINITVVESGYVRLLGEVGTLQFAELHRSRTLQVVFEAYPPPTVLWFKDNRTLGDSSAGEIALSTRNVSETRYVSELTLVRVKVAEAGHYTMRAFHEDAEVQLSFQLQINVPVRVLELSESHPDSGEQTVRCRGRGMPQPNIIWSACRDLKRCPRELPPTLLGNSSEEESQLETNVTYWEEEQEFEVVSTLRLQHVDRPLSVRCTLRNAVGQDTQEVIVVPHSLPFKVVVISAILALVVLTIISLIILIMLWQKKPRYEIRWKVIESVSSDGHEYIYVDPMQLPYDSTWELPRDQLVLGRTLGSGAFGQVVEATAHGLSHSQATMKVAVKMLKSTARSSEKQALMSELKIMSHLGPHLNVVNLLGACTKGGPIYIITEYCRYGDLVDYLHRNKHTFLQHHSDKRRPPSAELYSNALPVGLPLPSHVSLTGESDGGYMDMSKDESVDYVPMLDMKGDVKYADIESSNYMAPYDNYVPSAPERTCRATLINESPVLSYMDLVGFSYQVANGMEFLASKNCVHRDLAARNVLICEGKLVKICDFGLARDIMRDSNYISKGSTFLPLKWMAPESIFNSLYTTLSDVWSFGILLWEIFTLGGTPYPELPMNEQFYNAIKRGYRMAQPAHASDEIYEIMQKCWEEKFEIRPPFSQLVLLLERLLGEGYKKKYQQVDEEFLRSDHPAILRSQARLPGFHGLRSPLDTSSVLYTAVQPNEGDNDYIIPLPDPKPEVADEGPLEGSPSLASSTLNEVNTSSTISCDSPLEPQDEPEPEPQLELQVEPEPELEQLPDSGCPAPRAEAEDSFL
Sequence of Insulin-like growth factor 1 receptor (Homo sapiens) (P08069 31-736 limits assumed): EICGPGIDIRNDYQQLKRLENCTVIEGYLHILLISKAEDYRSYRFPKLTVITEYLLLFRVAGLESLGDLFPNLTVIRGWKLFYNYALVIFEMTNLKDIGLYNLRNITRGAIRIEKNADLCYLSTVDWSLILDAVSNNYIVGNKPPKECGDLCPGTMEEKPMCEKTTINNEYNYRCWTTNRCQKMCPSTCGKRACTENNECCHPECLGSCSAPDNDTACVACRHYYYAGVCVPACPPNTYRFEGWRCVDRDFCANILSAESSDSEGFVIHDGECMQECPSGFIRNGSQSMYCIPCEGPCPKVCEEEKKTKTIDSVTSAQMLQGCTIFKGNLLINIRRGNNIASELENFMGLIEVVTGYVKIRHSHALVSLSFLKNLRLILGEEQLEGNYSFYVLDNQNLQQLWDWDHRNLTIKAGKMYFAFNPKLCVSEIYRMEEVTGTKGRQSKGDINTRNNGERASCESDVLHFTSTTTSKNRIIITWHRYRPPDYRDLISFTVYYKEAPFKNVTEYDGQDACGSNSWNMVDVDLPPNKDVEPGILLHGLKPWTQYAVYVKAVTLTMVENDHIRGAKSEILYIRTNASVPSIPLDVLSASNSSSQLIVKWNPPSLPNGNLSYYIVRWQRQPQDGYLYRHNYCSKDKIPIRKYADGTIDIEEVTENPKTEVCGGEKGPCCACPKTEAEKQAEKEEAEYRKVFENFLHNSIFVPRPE
Sequence of Insulin-like growth factor 1 receptor (Homo sapiens) (P08069 741-1367 limits assumed): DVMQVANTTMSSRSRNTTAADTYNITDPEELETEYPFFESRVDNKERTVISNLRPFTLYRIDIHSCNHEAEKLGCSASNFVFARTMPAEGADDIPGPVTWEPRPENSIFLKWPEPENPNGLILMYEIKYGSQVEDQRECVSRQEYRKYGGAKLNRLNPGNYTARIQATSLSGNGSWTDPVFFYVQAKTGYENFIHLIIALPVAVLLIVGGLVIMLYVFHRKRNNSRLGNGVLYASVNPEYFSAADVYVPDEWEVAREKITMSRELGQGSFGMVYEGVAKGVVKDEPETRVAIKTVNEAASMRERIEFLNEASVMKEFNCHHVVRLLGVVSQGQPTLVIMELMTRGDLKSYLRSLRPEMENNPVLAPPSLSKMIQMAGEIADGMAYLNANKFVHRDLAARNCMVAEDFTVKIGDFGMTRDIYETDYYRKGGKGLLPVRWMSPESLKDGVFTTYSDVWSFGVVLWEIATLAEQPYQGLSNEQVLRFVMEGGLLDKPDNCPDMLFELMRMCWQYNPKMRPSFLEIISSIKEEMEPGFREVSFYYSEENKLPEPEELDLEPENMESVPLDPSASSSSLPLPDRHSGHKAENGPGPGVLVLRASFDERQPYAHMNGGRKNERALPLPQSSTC

`CCCC(C)Oc1ccc(C(=O)Nc2ccc3nc(SCC(=O)N[C@@H](C)c4ccccc4)sc3c2)c(OC)c1C` (stereo not given in full) showed an IC50 [1] of 0.16 µM, an IC50 (HEL [2]) of 2.41 µM and an IC50 (MDA-MB-468 [3]) of 1.04 µM. For the same molecule, the IC50 (MDA-MB-453) was over 20 µM, the IC50 (MCF7) was over 20 µM and the inhibition [4] was “Dose-Dependent Effect”. For the same molecule, the inhibition [5] was “Dose-Dependent Effect”, the inhibition [6] was “Dose-Dependent Effect” and the inhibition [7] was “Dose-Dependent Effect”. The inhibition [8] was “Active”, the inhibition [9] was “Active” and the inhibition [10] was “Active”. For the same molecule, the inhibition [11] was “Active”, the inhibition [12] was 0% and the inhibition [13] was 0%. For the same molecule, the inhibition [14] was 5.2%, the inhibition [15] was 0% and the inhibition [16] was 0%. For the same molecule, the Activity (MDA-MB-468 [17]) was “Active”, the Activity (HEL [18]) was “Active” and the Activity (MDA-MB-468 [19]) was “Dose-Dependent Effect”. For the same molecule, the Activity (HEL [20]) was “Dose-Dependent Effect”, the Activity (MDA-MB-468 [21]) was “Dose-Dependent Effect” and the Activity (HEL [22]) was “Dose-Dependent Effect”. The Kd [23] was 0.0626 µM, the Activity [24] was under 10% and the Activity [25] was under 10%. The Activity [26] was under 10%, the Activity (HEL [27]) was “inactive” and the Activity (MDA-MB-468 [28]) was “inactive”.
In the case of `CCCC(C)Oc1ccc(C(=O)Nc2ccc3nc(SCC(=O)N[C@@H](C)c4ccc(OC)cc4)sc3c2)c(OC)c1C` (stereo not given in full), the IC50 [1] is reported as 0.067 µM, the IC50 (HEL [2]) is reported as 1.11 µM and the IC50 (MDA-MB-468 [3]) is reported as 0.25 µM. For the same molecule, the IC50 (MDA-MB-453) was over 20 µM, the IC50 (MCF7) was over 20 µM and the inhibition [4] was “Dose-Dependent Effect”. For the same molecule, the inhibition [5] was “Dose-Dependent Effect”, the inhibition [6] was “Dose-Dependent Effect” and the inhibition [7] was “Dose-Dependent Effect”. The inhibition [8] was “Active”, the inhibition [9] was “Active” and the inhibition [10] was “Active”. The inhibition [11] was “Active”, the inhibition [12] was 0% and the inhibition [13] was 0%. For the same molecule, the inhibition [14] was 9.6%, the inhibition [15] was 0% and the inhibition [16] was 0%. For the same molecule, the Activity (MDA-MB-468 [17]) was “Active”, the Activity (HEL [18]) was “Active” and the Activity (MDA-MB-468 [19]) was “Dose-Dependent Effect”. For the same molecule, the Activity (HEL [20]) was “Dose-Dependent Effect”, the Activity (MDA-MB-468 [21]) was “Dose-Dependent Effect” and the Activity (HEL [22]) was “Dose-Dependent Effect”. It also gave a Kd [23] of 0.053 µM, an Activity [24] of under 10% and an Activity [25] of under 10%. The Activity [26] was under 10%, the Activity (HEL [27]) was “inactive” and the Activity (MDA-MB-468 [28]) was “inactive”.
